Test results taken from ChEMBL document CHEMBL4138056, “T- and B-cell immunosuppressive activity of novel α-santonin analogs with humoral and cellular immune response in Balb/c mice” (Medchemcomm, 2017).

Legend:
B-cell line [1] = experiment: Immunosuppressive activity in Balb/c mouse B cells assessed as inhibition of LPS-induced cell proliferation at 100 uM after 48 hrs by MTT assay relative to control; type: functional
Outline: (§1)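 Balb/c spleen single-cell suspension, RBCs lysed with tris-ammonium chloride, viability by trypan blue; 1×10^6 cells/mL stimulated with LPS (10 μg/mL) for B cells, test agent 1, 10 or 100 μM, 48 h at 37 °C, 5% CO2. MTT 4 h, DMSO solubilization, OD 540 nm; % change vs mitogen control; triplicate, three separate experiments.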

Murine T-cell line [2] = experiment: Cytotoxicity against Balb/c mouse T cells assessed as decrease in cell survival at 10 uM by MTT assay; type: cell-based
Outline: (§2)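 Balb/c splenocytes (RBC lysed with tris-ammonium chloride, trypan blue viability) seeded at 1×10^6 cells/mL with Con A or LPS (10 μg/mL each) and test agent at 1, 10 or 100 μM for 48 h at 37 °C, 5% CO2; MTT added for 4 h, formazan dissolved in DMSO, OD 540 nm. Cytotoxicity scored +/−; triplicate, three separate experiments.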

B-cell line [3] = experiment: Cytotoxicity against Balb/c mouse B cells assessed as decrease cell survival at 10 uM by MTT assay; type: cell-based; outline: as §2
Murine T-cell line [4] = experiment: Immunosuppressive activity in Balb/c mouse T cells assessed as inhibition of ConA-induced cell proliferation at 1 uM after 48 hrs by MTT assay relative to control
Murine T-cell line [5] = experiment: Immunosuppressive activity in Balb/c mouse T cells assessed as inhibition of ConA-induced cell proliferation at 100 uM after 48 hrs by MTT assay relative to control
B-cell line [6] = experiment: Cytotoxicity against Balb/c mouse B cells assessed as decrease cell survival at 100 uM by MTT assay; type: cell-based; outline: as §2
B-cell line [7] = experiment: Immunosuppressive activity in Balb/c mouse B cells assessed as inhibition of LPS-induced cell proliferation at 1 uM after 48 hrs by MTT assay relative to control; type: functional; outline: as §1
Murine T-cell line [8] = experiment: Immunosuppressive activity in Balb/c mouse T cells assessed as inhibition of ConA-induced cell proliferation at 10 uM after 48 hrs by MTT assay relative to control
Murine T-cell line [9] = experiment: Cytotoxicity against Balb/c mouse T cells assessed as decrease in cell survival at 100 uM by MTT assay; type: cell-based; outline: as §2
Murine T-cell line [10] = experiment: Cytotoxicity against Balb/c mouse T cells assessed as decrease in cell survival at 1 uM by MTT assay; type: cell-based; outline: as §2
B-cell line [11] = experiment: Immunostimulant activity in Balb/c mouse B cells assessed as induction of LPS-induced cell proliferation at 10 uM after 48 hrs by MTT assay relative to control; type: cell-based; outline: as §1
B-cell line [12] = experiment: Cytotoxicity against Balb/c mouse B cells assessed as decrease cell survival at 1 uM by MTT assay; type: cell-based; outline: as §2
B-cell line [13] = experiment: Immunosuppressive activity in Balb/c mouse B cells assessed as inhibition of LPS-induced cell proliferation at 10 uM after 48 hrs by MTT assay relative to control; type: functional; outline: as §1
Murine T-cell line [14] = experiment: Immunostimulant activity in Balb/c mouse T cells assessed as induction of ConA-induced cell proliferation at 10 uM after 48 hrs by MTT assay relative to control
B-cell line [15] = experiment: Immunostimulant activity in Balb/c mouse B cells assessed as induction of LPS-induced cell proliferation at 1 uM after 48 hrs by MTT assay relative to control; type: cell-based; outline: as §1
B-cell line [16] = experiment: Immunostimulant activity in Balb/c mouse B cells assessed as induction of LPS-induced cell proliferation at 100 uM after 48 hrs by MTT assay relative to control; type: cell-based; outline: as §1
Murine T-cell line [17] = experiment: Immunostimulant activity in Balb/c mouse T cells assessed as induction of ConA-induced cell proliferation at 100 uM after 48 hrs by MTT assay relative to control
Mus musculus [18] = experiment: Inhibition of humoral immune response in Balb/c mouse assessed as decrease in sheep RBC hemagglutination at 6.25 mg/kg, po qd administered 6 consecutive days measured on day 7 by micro titration method relative to control; type: functional; conditions: 168 h
Outline: (§3)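 Female Balb/c mice, groups of six, immunized with SRBC and dosed orally; blood taken on day 7 for primary antibody titre, hemagglutination titre determined by modified microtitration; suppression versus control group.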

Mus musculus [19] = experiment: Inhibition of delayed-type hypersensitivity reaction in Balb/c mouse assessed as decrease in sheep RBC-induced footpad thickness at 25 mg/kg, po qd administered 6 consecutive days followed by sheep RBC challenge measured after 24 to 48 hrs by spheromicrometer relative to control; type: functional
Outline: (§4)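 Female Balb/c mice, groups of six, SRBC-immunized; oral dosing starting 2 h after SRBC, then once daily. Six days later baseline left hind footpad thickness read by spheromicrometer, then intradermal footpad challenge with 20 μL of 5×10^9 SRBC/mL; thickness re-measured at 24 and 48 h versus control group.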

Mus musculus [20] = experiment: Inhibition of humoral immune response in Balb/c mouse assessed as decrease in sheep RBC hemagglutination at 25 mg/kg, po qd administered 6 consecutive days measured on day 7 by micro titration method relative to control; type: functional; conditions: 168 h; outline: as §3
Mus musculus [21] = experiment: Inhibition of delayed-type hypersensitivity reaction in Balb/c mouse assessed as decrease in sheep RBC-induced footpad thickness at 12.5 mg/kg, po qd administered 6 consecutive days followed by sheep RBC challenge measured after 24 to 48 hrs by spheromicrometer relative to control; type: functional; outline: as §4

| SMILES | inhibition at 100 µM (B-cell line [1]) | Activity (Murine T-cell line [2]) | Activity (B-cell line [3]) | inhibition at 1 µM (Murine T-cell line [4]) | inhibition at 100 µM (Murine T-cell line [5]) | Activity (B-cell line [6]) | inhibition at 1 µM (B-cell line [7]) | inhibition at 10 µM (Murine T-cell line [8]) | Activity (Murine T-cell line [9]) | Activity (Murine T-cell line [10]) | Activity (B-cell line [12]) | inhibition at 10 µM (B-cell line [13]) | other results |
| --- | --- | --- | --- | --- | --- | --- | --- | --- | --- | --- | --- | --- | --- |
| CCCCCCCC(=O)Oc1cc(C)c2c(c1C)[C@@H]1OC(=O)[C@@H](C)[C@@H]1CC2 | 57.3% | Non-Toxic | Non-Toxic | 50.4% | 4.22% | Toxic | 37.5% | 43.1% | Toxic | Non-Toxic | Non-Toxic | – | Activity (B-cell line [11]): 53.12% |
| CC1=C2[C@H]3OC(=O)[C@@H](C)[C@@H]3CC[C@@]2(C)C=CC1=O [SANTONIN] | 33.2% | Non-Toxic | Non-Toxic | 35.4% | 8.16% | Non-Toxic | 19% | – | Non-Toxic | Non-Toxic | Non-Toxic | 27.1% | Activity (Murine T-cell line [14]): 3.55% |
| Cc1cc(OC(=O)C(C)C)c(C)c2c1CC[C@H]1[C@H](C)C(=O)O[C@@H]21 | 52.1% | Non-Toxic | Non-Toxic | 53.3% | 73.2% | Non-Toxic | – | 61.5% | Non-Toxic | Non-Toxic | Non-Toxic | 33.3% | Activity (B-cell line [15]): 20.83% |
| Cc1cc(O)c(C)c2c1CC[C@H]1[C@H](C)C(=O)O[C@@H]21 | – | Toxic | Toxic | 22.1% | – | Toxic | 23.3% | 27.4% | Toxic | Toxic | Toxic | 24.9% | Activity (B-cell line [16]): 38.25%; Activity (Murine T-cell line [17]): 58.13% |
| Cc1cc(OC(=O)C(C)(C)C)c(C)c2c1CC[C@H]1[C@H](C)C(=O)O[C@@H]21 | 80.5% | Non-Toxic | Non-Toxic | 35.1% | 75% | Non-Toxic | 48.7% | 58.1% | Non-Toxic | Non-Toxic | Non-Toxic | 66% | inhibition in vivo at 6.25 mg/kg (Mus musculus [18]): 28%; inhibition in vivo at 25 mg/kg (Mus musculus [19]): 35%; inhibition in vivo at 25 mg/kg (Mus musculus [20]): 41%; inhibition in vivo at 12.5 mg/kg (Mus musculus [21]): 30% |
